The text below walks through data of PubChem BioAssay.

Calls of active or inactive are those of the source.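 The calls were made as follows: active = duplicate-averaged activation above buffer control mean plus 5 SD of those controls; inactive = the rest.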

The assay can be described thus: thallium flux activation in parental CHO cells, counter-screen for KCNQ1 potentiator project (AID 493006).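 As to activation: fluorescence ratio of max minus min over baseline after K+ and Tl+ depolarization.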 As to conditions: parental CHO-K1 cells, FluxOR thallium flux, at 10 µM; stronger effect = higher value. In short, it runs like this: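 Assay system: parental CHO-K1 cells lacking KCNQ1, loaded with FluxOR thallium dye; timing: dye 90 min RT, compound 20 min RT; signal: kinetic thallium-flux fluorescence; repeats: duplicate wells per compound, percent values averaged; benchmarks: buffer and R-L3 controls; reagent: Potassium/thallium depolarization pulse; read-out: fluorescence change ratio scaled 0% buffer, 100% R-L3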
(In general: A counterscreen serves to expose hits that act by an unwanted route or on another target.)
For `CCCCNC(=O)CNC(=O)c1nn(-c2ccc(OC)cc2OC)c(=O)c2ccccc12`, the outcome was inactive.
The same measure, in the same setting: next, `O=C(NC(=S)Nc1nc2c(ccc3ccccc32)s1)c1cccs1`: “inactive”; `NC(=O)c1ccc(N2CCNC(=O)C2)c([N+](=O)[O-])c1`: “inactive”.
Same read-out and setting: next, `Cc1cccc(N(CC(=O)NC2CCCC2)C(=O)c2csnn2)c1C`: “inactive”.
For `CNCCC=C1c2ccccc2CCc2ccccc21`, the activation is 150% (active).
Turning to `O=C(OCc1ccccc1)C1=NNC2C(=O)N(c3ccccc3)C(=O)C12` (stereo not given), the result was inactive.
Same read-out and setting: for `COc1ccc(C2c3ccc4ccccc4c3Oc3ncn(CCCO)c(=N)c32)cc1OC` (stereo not given) the value was “inactive”.
In the case of `CCS(=O)(=O)N1Cc2ccccc2CC1C(=O)Nc1cccc(S(=O)(=O)N(C)C)c1` (stereo not given), the outcome was inactive.
`S=c1[nH]c2ccccc2c2ccccc12`: the activation is 148% (active).
For `O=C(NC(=S)NC1CCCc2ccccc21)c1ccc(F)cc1` (stereo not given), the result was inactive.
Turning to `O=C(c1ccc(COc2c(F)c(F)cc(F)c2F)o1)N1CCN(c2ccc(Cl)cc2)CC1`, the outcome was inactive.
Turning to `O=C(c1nnsc1S(=O)c1ccc(Cl)cc1)N1CCOCC1` (stereo not given), the result was inactive.
Still for that read-out and setting: next, `CC1(c2ccc(OC(F)F)cc2)NC(=O)N(CC(=O)Nc2ccccc2)C1=O` (stereo not given): “inactive”.
For `Cc1ccc(C)c(NC(=S)NNC(=O)c2csc(C(C)C)c2)c1`, the activation was 162% (active).
Regarding `Cc1ccc(-c2nn(-c3ccccc3)cc2/C=N/n2c(-c3cccs3)n[nH]c2=S)cc1`, the outcome was inactive.
On the same count and under the same terms, next, `CCOC(=O)CS(=O)(=O)c1nc(-c2ccc(F)cc2)cc(C(F)(F)F)n1`: “inactive”.
In the case of `COC(=O)c1ccc(CSc2nnc(SCc3ccc(C(=O)OC)o3)s2)o1`, the result was inactive.
For the compound `COc1ccc(OC)c(Nc2cc3ccccc3c(=O)[nH]2)c1`, the result was inactive.
Consider `CCOC(=O)C1CCN(C(=O)COC(=O)c2cc(-c3cccs3)nn2-c2ccccc2)CC1`, for which the result was inactive.
Still for that read-out and setting: for `Cc1ccc(/C=C2\SC(=S)N(NS(=O)(=O)c3ccc(C)cc3)C2=O)cc1` the value was “inactive”; for `CCOc1cc(S(=O)(=O)Nc2ccc(Cl)cn2)ccc1Cl`, “inactive”.
Still for that read-out and setting: for `Cc1ccc(Nc2c(-c3ccc(C)o3)nc3cnccn23)cc1` the value was “inactive”.
On the same count and under the same terms, next, `O=[N+]([O-])c1ccc(C(O)C(CO)NC(=S)Nc2ccccc2)cc1` (stereo not given): “inactive”.
With `COCC(=O)Nc1nnc(SCC(=O)N2C(C)CCCC2C)s1` (stereo not given), the outcome was inactive.
The same measure, in the same setting: for `CCc1ccc(C2c3[nH]c4ccccc4c3CCN2C(=O)CN2CCN(CC)CC2)cc1` (stereo not given) the value was “inactive”.
Take `COc1ccc(/C=C(\NC(=O)c2cccs2)C(=O)N2CCOCC2)cc1OC`: the activation is 137% (active).
In the case of `Cc1cc(OC(=O)c2cc(Cl)ccc2Cl)c([N+](=O)[O-])c(=O)[nH]1`, the outcome was inactive.
Still for that read-out and setting: for `CC(=O)c1ccc(NC(=S)NC(=O)c2c(Cl)c(C)nn2C)cc1` the value was “inactive”; for `S=c1[nH]nc(-c2ccccc2)n1/N=C/c1ccc(-c2ccccc2Cl)o1`, “inactive”.
`CN(C(=S)NC(=O)c1ccccc1Br)C1CCCCC1`: the activation is 206% (active).
In the case of `COc1cccc(CN2CCN(Cc3cc4ccccc4[nH]3)CC2CCO)c1` (stereo not given), the outcome was inactive.
Consider `CC(C)COc1ccc(-c2nn(-c3ccccc3)cc2/C=C2/SC(=S)N(CC(=O)O)C2=O)cc1`, for which the result was inactive.
For `CN(C(=S)NC(=O)c1ccc(F)cc1)C1CCCCC1`, the activation is 154% (active).
For `CC(C)COc1ccc(-c2nn(-c3ccccc3)cc2C(=O)Nc2nccs2)cc1`, the outcome was inactive.
Take `Cc1ccc(NC(=O)Cn2nc(C)c3ccccc3c2=O)c(C)c1`: the outcome was inactive.
